Screening results deposited in PubChem BioAssay by several laboratories.
A selection: hits, their analogues and other compounds. The true share with any hit is near 4.8%.
UCH37 inh: inhibitors of human UCH37 deubiquitinase, primary screen, biochemical, Ub-AMC cleavage, fluorescence | purified proteasome/UCH37 | inhibition, % (test concentration not listed) | 330,000 tested, 0.33% active | Ubiquitin carboxyl-terminal hydrolase isozyme L5 (Homo sapiens), Q9Y5K5 | AID 588478, 2011;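 active means mean inhibition over replicate wells above about 20%, limit read from the data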;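 further: 0% = compound-free wells with enzyme and 100% = wells lacking proteasome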
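Material: Human UCH37 enzyme supplied as purified proteasome complex | Schedule: 30 min preincubation with enzyme, 25 min cleavage at room temperature | Detection: AMC fluorescence 355/460 nm | Measure: % inhibition of Ub-AMC cleavage fluorescence | Controls: Wells without proteasome as full block, compound-free enzyme plus substrate as uninhibited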
Calb FLC: C. albicans growth inhibition with fluconazole, primary screen, CaCi-2 strain, Alamar Blue fluorescence; C. albicans CaCi-2 + fluconazole, 48 h; growth inhibition, % (concentration not given with the values); 300,000 tested, 0.57% active; AID 1979, 2009;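 active means growth inhibition above about 58% in most replicates, limit read from the data, passing the limit was not always enough; inconclusive means exactly half the replicates above a set limit; inactive means most replicates below a set limit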;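 further: all wells also contain fluconazole at 8 µg/ml as a sub-toxic cotreatment; 0% = median of DMSO wells and 100% = median of geldanamycin control wells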
ALR H2O2 inh: inhibitors of human ALR sulfhydryl oxidase, primary screen, biochemical, H2O2 detection, HRP-luminol luminescence, single point; FAD-linked sulfhydryl oxidase ALR (Homo sapiens), P55789; purified ALR, DTT oxidation; inhibition, % (no concentration beside the values); 290,000 tested, 3.8% active;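 active means mean replicate inhibition above about 79%, with every replicate also reaching it, limit read from the data; inconclusive means only one of the two criteria met; inactive means mean below limit and not every replicate reaching it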
Target sequence (P55789 whole entry, looked up): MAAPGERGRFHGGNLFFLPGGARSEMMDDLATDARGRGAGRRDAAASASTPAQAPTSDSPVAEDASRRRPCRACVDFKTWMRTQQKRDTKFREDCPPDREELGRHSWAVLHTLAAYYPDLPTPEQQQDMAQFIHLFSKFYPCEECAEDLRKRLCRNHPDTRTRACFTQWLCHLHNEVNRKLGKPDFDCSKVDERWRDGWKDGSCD
NALP1 yeast inh: NALP1 inflammasome inhibitors in reconstituted yeast, colorimetric, S. cerevisiae, triplicate retest. S. cerevisiae NALP1/ASC/caspase-1 growth, X-gal OD620, 72 h. inhibition, % at 10 µM. 280,000 tested, 0.61% active. AID 2071, 2009; in the data active means inhibition mostly above about 24%, no sharp cut-off; inactive means mostly below about 32%
ATG4B inhibitor: ATG4B protease inhibitors, primary screen, biochemical, fluorescence, uHTS; Cysteine protease ATG4B (Homo sapiens), Q9Y4P1; 340,000 tested, 0.51% active; ATG4B cleavage of LC3-PLA2, NBD-HPC fluorescence, 1 h; inhibition, % at 8.33 µM; in the data active means inhibition above about 40%
NLRP3 yeast inh: NALP3 inflammasome inhibitors in reconstituted yeast, primary screen, luminescence, uHTS. Yeast reconstituted NLRP3/ASC/caspase-1, beta-gal luminescence, 24 h. inhibition, % at 10 µM. 330,000 tested, 0.39% active. AID 2825, 2010;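 active means inhibition of 50% or more; inactive means inhibition below 50%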;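 further: plate controls were induced DMSO wells for no effect and uninduced yeast grown without galactose for full effect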
The depositor's hits bear a star; ? = inconclusive; / = no result shown.

SMILES	UCH37 inh	Calb FLC	ALR H2O2 inh	NALP1 yeast inh	ATG4B inhibitor	NLRP3 yeast inh
COc1ccc(-c2nc(CS(=O)(=O)CC(=O)NCCCc3ccccc3)c(C)o2)cc1	0.0	2.5	?	25.3	-6.2	9.4
CCCOc1cccc(-c2nnc(NC(=O)c3ccco3)s2)c1	-14.7	88.3*	-0.4	6.5	0.7	10.3
C=CCNC(=S)NNC(=O)c1cc(O)ccc1O	-12.2	-3.8	98.5*	-6.3	16.3	11.9
C/C(C=NNc1nc2ccccc2[nH]1)=C\c1ccccc1	-9.6	/	/	/	/	/
COc1cc(C=NNc2cccc(C)c2)cc(Br)c1O	-7.0	/	/	/	/	/
COc1ccc(-c2nc(CSCC(=O)NCc3ccc4c(c3)OCO4)c(C)o2)cc1OC	3.4	-1.9	99.2*	5.3	0.0	22.6
COc1cc(C=C(C(C)=O)C(C)=O)ccc1O	6.8	-3.3	98.3*	-5.4	0.0	-9.4
CCOc1ccc(-c2nc(CSc3nnc(C)s3)cs2)cc1OC	-1.0	-1.7	/	28.9	9.3	37.0
COc1ccc(/C=C(/NC(=O)c2ccccc2)c2nc3ccc(Cl)cc3[nH]2)cc1OC	-4.5	70.2*	-4.1	28.0	-8.0	10.9
CCN(C(=O)COC(=O)c1ccc([N+](=O)[O-])o1)C1CCCCC1	20.8*	/	-92.1	/	-30.9	2.9
Cc1cc(OCC(=O)ON=C(N)c2ccccc2)ccc1Br	0.0	/	/	/	/	/
CCOC(=O)N1CCN(CC(O)c2ccc3c(c2)CCN3)CC1 (centres undefined)	-0.1	-68.6	82.4*	-46.5	-2.7	3.8
Cc1ccc2[nH]c(-c3cccc(N)c3)cc2c1	-71.8	7.0	98.5*	6.7	-12.5	10.6
CC(=NNC(=O)CSc1nc2ccccc2c(=O)n1-c1ccccc1C)c1cccs1	7.0	/	/	/	/	/
Cc1ccc(NC(=O)COC(=O)c2ccc(NC(=O)CC#N)cc2)cc1S(=O)(=O)N1CCOCC1	2.7	/	98.8*	/	-9.4	3.8
O=C(NCCC1=CCCCC1)C1CCN(S(=O)(=O)c2ccccc2)CC1	0.5	-0.1	-18.1	18.3	-11.6	16.1
CCOC(=O)CSc1nc2sc3c(c2c(=O)n1-c1ccc(OC)cc1)CCN(C)C3	-4.6	0.9	99.2*	14.4	-1.9	10.9
CC(C)c1ccc(NS(=O)(=O)c2cccc3cccnc23)cc1	-2.1	-8.4	3.2	-15.1	-8.3	0.7
Cn1nc(C(C)(C)C)cc1C(=O)Sc1cccc(Br)c1	/	-16.6	98.6*	/	-8.3	11.0
Cc1ccc(C(=O)N2Cc3ccccc3CC2C(=O)O)cc1 (centres undefined)	-0.1	8.1	2.3	9.0	-7.0	-1.5
COC(=O)C(N)Cc1ccc(O)cc1 (centres undefined)	3.3	-9.5	-10.5	3.5	15.5	18.3
CCOc1ccccc1NC(=O)C(=O)N/N=C/c1cc(Br)ccc1O	/	108.4*	-6.5	-3.8	0.9	0.8
C=CCOc1ccc(C=NNC(=O)C(=O)N2CCCCCC2)cc1OC	3.0	/	/	/	/	/
Cc1ccc(/C=N/n2c(COc3ccccc3)n[nH]c2=S)s1	/	42.3	8.0	-4.8	-7.1	30.2
C/C=C/C(=O)OCC(=O)Nc1ccc(SC(F)F)cc1	4.9	-2.1	99.2*	13.5	-6.4	-11.1
SMILES	UCH37 inh	Calb FLC	ALR H2O2 inh	NALP1 yeast inh	ATG4B inhibitor	NLRP3 yeast inh
COc1ccc(CN2C(=O)c3ccccc3C(C=NOCc3ccc(F)cc3)C2=O)cc1 (centres undefined)	-14.5	/	/	/	/	/
CCOC(=O)c1nnn(-c2nn3nnnc3c3ccccc23)c1C	2.8	11.5	98.3*	15.3	-5.8	-13.2
COc1ccc(OC)c(C2CC(=O)N3CN(c4ccccc4F)CSC3=C2C#N)c1 (centres undefined)	5.8	-0.5	78.6*	8.0	-16.5	15.2
CC(C)c1ccc(C(=O)CSc2ncn[nH]2)cc1	3.6	6.2	9.8	4.8	-3.2	6.5
CCn1c2ccccc2c2cc(NC(=O)CSc3nnc(C4CC4)n3Cc3ccco3)ccc21	-1.7	2.2	97.6*	29.3	37.1	26.5
COc1cc(/C=C2\C(=O)N(c3ccc(NC(C)=O)cc3)N=C2c2ccccc2)ccc1O	2.9	16.1	94.7*	7.4	-4.9	-29.5
COc1cccc(OCc2cc(C(=O)NC3CCOCC3)no2)c1	1.4	-14.5	5.1	7.4	3.9	9.1
